Reference: ChEMBL document CHEMBL4350976, “Sequence modification of heptapeptide selected by phage display as homing device for HT-29 colon cancer cells to improve the anti-tumour activity of drug delivery systems” (Eur J Med Chem, 2019)
Where a SMILES comes first, the peptide text is derived from it. The star is where a group is joined. X1 = COc1cccc2c1C(=O)c1c(O)c3c(c(O)c1C2=O)C[C@@](O)(/C(C)=N/OCC(=O)*)C[C@@H]3O[C@H]1C[C@H](N)[C@H](O)[C@H](C)O1

What was measured:
[1] = Cytostatic activity against human PECAPJ41 cells preincubated for 24 hrs under serum free condition followed by compound washout and further incubation for 48 hrs in presence of serum by MTT assay; type: functional, cell-based
In short: (§1)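 Cells were grown at 37 °C in 5% CO2 in medium with 10% heat-inactivated FBS (20% for OVCAR-3) plus penicillin/streptomycin. The medium was RPMI-1640 for most lines, DMEM for U-87 MG and MRC-5, and IMDM for PE/CA-PJ lines. Seeding was 3×10^3–10×10^3 cells per well. Cells had 24 h compound exposure, a wash, and 48 h further culture. Read-out was MTT, normalized to untreated cells and fitted by nonlinear regression for IC50.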

[2] = Solubility of compound; type: physicochemical
HT-29 = assay: Antitumor activity against human HT-29 cells xenografted in SCID mouse assessed as decrease in number of Ki-67 positive cells measured as proliferation index at 38.3 mg/kg, ip administered thrice in first week (on days 13, 16, 20, 23 and 27) and twice in second week starting from 13 days post inoculation measured at day 30 post inoculation by KI-67-staining based light microscopic analysis (reference value: 100%); type: functional; design: scale not given: the % may be the effect or the level left
In short: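 Tumours from the SCID HT-29 orthotopic study were formalin-fixed and paraffin-embedded, cut at 2 µm, and given citrate pH 6 retrieval at 98 °C for 40 min. They were stained with anti-human Ki-67 (1:40, 1 h RT), then a biotinylated link, HRP polymer and AEC. Ki-67+ cells were counted in 5 fields per tumour at 40× magnification. The proliferation index is the % positive cells.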

[3] = Stability in human plasma assessed as parent compound remaining at 30 uM measured after 1 hr by LC/MS analysis; type: ADME, cell-free
In short: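 Conjugates were incubated in 90% human plasma from a healthy volunteer. Samples were taken at 0, 5 and 60 min and analysed by HPLC-MS.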

NCI-H1975 = assay: Potency index, ratio of compound IC50 to Daunomycin IC50 for human NCI-H1975 cells preincubated for 24 hrs under serum free condition followed by compound washout and further incubation for 48 hrs in presence of serum by MTT assay; type: functional
OVCAR-3 = assay: Cytostatic activity against human OVCAR3 cells preincubated for 24 hrs under serum free condition followed by compound washout and further incubation for 48 hrs in presence of serum by MTT assay; type: functional, cell-based; in short: as §1
MDA-MB-231 = assay: Potency index, ratio of compound IC50 to Daunomycin IC50 for human MDA-MB-231 cells preincubated for 24 hrs under serum free condition followed by compound washout and further incubation for 48 hrs in presence of serum by MTT assay; type: functional
WiDr = assay: Cytostatic activity against human WiDr cells preincubated for 24 hrs under serum free condition followed by compound washout and further incubation for 48 hrs in presence of serum by MTT assay; type: functional, cell-based; in short: as §1
[4] = Stability in serum free medium at 30 uM incubated for 3 hrs by LC/MS analysis
In short: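 Conjugates (30 μM) were incubated at 37 °C in serum-free medium. Samples were taken at 0 and 3 h, quenched with acetic acid, lyophilised, desalted on C18 spin columns and analysed by LC-MS.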

HepG2 = assay: Cytostatic activity against human HepG2 cells preincubated for 24 hrs under serum free condition followed by compound washout and further incubation for 48 hrs in presence of serum by MTT assay; type: functional, cell-based; in short: as §1

With COc1cccc2c1C(=O)c1c(O)c3c(c(O)c1C2=O)C[C@@](O)(/C(C)=N/OCC(=O)N[C@@H](CC(C)C)C(=O)N[C@@H](CCCNC(=N)N)C(=O)N[C@@H](CCCNC(=N)N)C(=O)N[C@@H](Cc1ccc(O)cc1)C(=O)N[C@H](C(=O)N[C@@H](Cc1cnc[nH]1)C(=O)N[C@@H](CC(C)C)C(=O)N[C@@H](Cc1ccccc1)C(=O)N[C@@H](Cc1ccc(O)cc1)C(=O)N[C@@H](C)C(=O)N[C@H](C(N)=O)[C@@H](C)O)C(C)C)C[C@@H]3O[C@H]1C[C@H](N)[C@H](O)[C@H](C)O1 (X1-LRRYVHLFYAT-NH2) the IC50 [1] was 4.3 µM, the solubility [2] was “Soluble” and the Activity (HT-29) was 58%. The Stability [3] was “Stable”, the “Ratio IC50” value (NCI-H1975) was 279.9 and the IC50 (OVCAR-3) was 11.3 µM. For the same molecule, the “Ratio IC50” value (MDA-MB-231) was 86.6, the IC50 (WiDr) was 15.1 µM and the Stability [4] was “Stable”. For the same molecule, the IC50 (HepG2) was 4.7 µM.
